Results as given in ChEMBL document CHEMBL5233202, “Metabolically stable apelin-analogues, incorporating cyclohexylalanine and homoarginine, as potent apelin receptor activators” (RSC Med Chem, 2021).
pEC50, pKi: −log10 of the molar value. Non-standard residues stand in square brackets, D forms with d. Residues, ends and D or L forms follow the SMILES beside them. Phe(4-Br) = N[C@@H](Cc1ccc(Br)cc1)C(=O)O; NMeCha = CN[C@@H](CC1CCCCC1)C(=O)O; hArg = N=C(N)NCCCC[C@H](N)C(=O)O; Nle = CCCC[C@H](N)C(=O)O; Aib = CC(C)(N)C(=O)O

What was measured:
[1] = Protein binding in pooled human plasma at 100 uM incubated for 3 hrs by equilibrium dialysis method; assay type: ADME, cell-free; settings: read-out: PPB (converted)
Procedure, shortened: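 Equilibrium dialysis. DMSO stock (1 mM) diluted to 100 μM final in 55% pooled human plasma stabilized with EDTA and MLN-4760, dialyzed against PBS pH 7.4 at 37 °C, 120 rpm, 3 h. Retentate diluted with PBS and dialysate with plasma, then quenched with 10% TFA/acetonitrile. Dans-YVG internal standard added, centrifuged, LC-MS.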

[2] = molecular target: T1, Apelin receptor (Homo sapiens, UniProt P35414); assay: Activation of recombinant human APJ receptor expressed in rat Chem-5 cells assessed as increase in Ca2+ mobilization by FLIPR Calcium 6-QF fluorescent dye based assay; assay type: cell-based
T1 sequence (P35414 whole entry): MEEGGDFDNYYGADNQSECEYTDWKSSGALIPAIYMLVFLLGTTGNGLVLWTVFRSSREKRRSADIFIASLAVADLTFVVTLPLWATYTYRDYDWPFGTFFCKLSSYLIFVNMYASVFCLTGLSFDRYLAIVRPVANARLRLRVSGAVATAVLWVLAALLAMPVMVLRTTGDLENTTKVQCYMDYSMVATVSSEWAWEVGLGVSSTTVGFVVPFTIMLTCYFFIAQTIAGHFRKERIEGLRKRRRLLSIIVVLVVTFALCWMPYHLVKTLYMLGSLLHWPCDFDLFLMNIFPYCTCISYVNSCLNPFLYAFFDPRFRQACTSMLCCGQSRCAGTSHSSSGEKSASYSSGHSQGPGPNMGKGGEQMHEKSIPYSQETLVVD
Procedure, shortened: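 Frozen Chem-5 cells stably expressing human APJ, thawed per supplier protocol, loaded 1 h with Calcium 6-QF dye in HBSS/20 mM HEPES/0.2% DMSO/2.5 mM probenecid, pH 7.6. Cells washed three times and rested 10 min, then read on FLIPR. Agonist response taken as maximum fluorescence change over baseline. pEC50 from four-parameter logistic fit; triplicates.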

[3] = test system: Mus musculus; assay: Hypotensive effect in anesthetized wild type mouse assessed as total time duration of hypotensive effect at 1.4 uM/Kg, iv administered via right jugular vein measured for 60 mins; assay type: functional; settings: 1 h
Procedure, shortened: (§1)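 Anesthetized mice received peptide at 1.4 μM kg−1 body weight, or equal-volume saline, by injection into the right jugular vein (n = 3). HR, MABP, SBP and DBP were recorded from blood pressure traces and reported as mean ± S.E.M.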

[4] = molecular target: T2, Neprilysin (Homo sapiens, UniProt P08473); assay: Proteolytic stability assessed as recombinant human NEP-mediated compound degradation by measuring half life incubated for 24 hrs by LC-MS analysis; assay type: ADME; settings: 24 h
[5] = test system: Mus musculus; assay: Hypotensive effect in anesthetized wild type mouse assessed as change in mean arterial blood pressure at 1.4 uM/Kg, iv administered via right jugular vein measured for 60 mins; assay type: functional; settings: 1 h; procedure, shortened: as §1
[6] = Stability in human plasma assessed as half life at 1 mM measured for 24 hrs by LC-MS analysis; assay type: ADME, cell-free
Procedure, shortened: (§2)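 Plasma (20 μL, human or murine) prewarmed to 37 °C, then 5 μL of 1 mM peptide added and incubated at 37 °C. Samples quenched at 1, 3, 6 and 24 h with 6 M GuHCl/80% ACN and Dans-YVG internal standard, centrifuged, solid-phase extracted and analyzed by LC-MS. Peptide/standard peak-area ratio normalized to 0 h; triplicates.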

[7] = molecular target: T3, Apelin receptor (Rattus norvegicus, UniProt Q9JHG3); assay: Displacement of [125I]-pyr-1-apelin-13 from EGFP tagged rat apelin receptor expressed in CHO cell membrane incubated for 3 hrs by gamma counter analysis; assay type: cell membranes
T3 sequence (Q9JHG3 whole entry): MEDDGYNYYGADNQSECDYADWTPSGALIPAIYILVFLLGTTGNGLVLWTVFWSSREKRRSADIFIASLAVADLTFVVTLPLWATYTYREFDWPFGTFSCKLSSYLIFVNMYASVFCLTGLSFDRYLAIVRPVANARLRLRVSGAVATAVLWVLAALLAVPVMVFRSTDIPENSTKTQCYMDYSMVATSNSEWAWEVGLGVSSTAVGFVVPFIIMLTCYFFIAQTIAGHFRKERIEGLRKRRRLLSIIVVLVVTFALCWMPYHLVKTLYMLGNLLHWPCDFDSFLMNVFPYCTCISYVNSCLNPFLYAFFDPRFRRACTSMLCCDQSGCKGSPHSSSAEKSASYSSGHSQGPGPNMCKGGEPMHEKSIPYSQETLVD
Procedure, shortened: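 Crude membranes (1 μg/assay) from CHO cells stably expressing wild-type rat APJ-EGFP, incubated 3 h at 20 °C with 0.2 nM [125I]-pyr-1-apelin-13 (Lys8 Bolton–Hunter monoiodinated) and competitor at various concentrations. Binding buffer: 50 mM HEPES, 5 mM MgCl2, 1% BSA, pH 7.5. Quenched with cold buffer, GF/C filtered and washed, gamma counted; triplicates.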

[8] = molecular target: T2, Neprilysin; assay: Proteolytic stability assessed as recombinant human NEP-mediated compound degradation incubated for 24 hrs by LC-MS analysis; assay type: ADME
Procedure, shortened: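 Recombinant human NEP diluted to 2 ng μL−1 in NEP-B buffer and preincubated 10 min at 37 °C. Peptide (1 mM aqueous solution) added and incubated at 37 °C. Aliquots taken at 0, 2, 10, 20 and 48 h, quenched and quantified by LC-MS; triplicate per time point.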

[9] = Stability in mouse plasma assessed as half life at 1 mM measured for 24 hrs by LC-MS analysis; assay type: ADME, cell-free; procedure, shortened: as §2

T2 sequence (P08473 whole entry): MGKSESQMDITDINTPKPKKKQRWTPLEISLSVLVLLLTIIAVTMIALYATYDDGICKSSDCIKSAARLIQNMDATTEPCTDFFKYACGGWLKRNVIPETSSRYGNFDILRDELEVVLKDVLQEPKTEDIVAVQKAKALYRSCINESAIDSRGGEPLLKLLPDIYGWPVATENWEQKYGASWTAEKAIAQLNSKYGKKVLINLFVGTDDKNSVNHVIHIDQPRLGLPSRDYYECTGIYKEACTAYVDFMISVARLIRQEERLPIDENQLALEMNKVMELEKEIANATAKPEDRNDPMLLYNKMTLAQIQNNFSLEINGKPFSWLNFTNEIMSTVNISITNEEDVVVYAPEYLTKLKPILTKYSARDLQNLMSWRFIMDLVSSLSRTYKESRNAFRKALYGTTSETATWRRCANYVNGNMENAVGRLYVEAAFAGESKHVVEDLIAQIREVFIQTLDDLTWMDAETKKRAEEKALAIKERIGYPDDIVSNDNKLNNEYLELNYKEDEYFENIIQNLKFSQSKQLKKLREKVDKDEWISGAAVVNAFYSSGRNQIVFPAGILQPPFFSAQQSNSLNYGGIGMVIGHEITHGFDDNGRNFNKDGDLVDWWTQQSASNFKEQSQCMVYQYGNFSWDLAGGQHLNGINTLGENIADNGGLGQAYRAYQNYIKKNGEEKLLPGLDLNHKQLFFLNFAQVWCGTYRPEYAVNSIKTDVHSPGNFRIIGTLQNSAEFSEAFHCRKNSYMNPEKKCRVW

fraction unbound at 3 h, 100 µM [1]	pEC50 [2]	t1/2 [4]	half-life at 1000 µM [6]	pKi [7]	Stability [8]	half-life at 1000 µM [9]	Compound	Time [3]	Activity [5]
0.43	8.37	10.95 h	54 min	–	–	–	CCCC[C@H](NC(=O)[C@@H]1CCCN1C(=O)CNC(=O)[C@H](CCCCN)NC(=O)[C@H](Cc1c[nH]cn1)NC(=O)[C@H](CO)NC(=O)[C@H](CC(C)C)NC(=O)[C@H](CCCNC(=N)N)NC(=O)[C@@H]1CCCN1C(=O)[C@H](CCCNC(=N)N)NC(=O)[C@H](CCC(N)=O)NC(=O)[C@H](CCCNC(=N)N)NC(=O)[C@H](CCCNC(=N)N)NC(=O)[C@H](Cc1ccccc1)NC(=O)[C@@H](N)CCCCN)C(=O)NC(C)(C)C(=O)N[C@@H](Cc1ccc(Br)cc1)C(=O)O (H-KFRRQRPRLSHKGP[Nle][Aib][Phe(4-Br)]-OH)	33 min	10.24 mmHg
0.32	7.79	–	174 min	8.70	Stable	26.4 min	CCCC[C@H](NC(=O)[C@@H]1CCCN1C(=O)CNC(=O)[C@H](CCCCN)NC(=O)[C@H](Cc1c[nH]cn1)NC(=O)[C@H](CO)NC(=O)[C@H](CC1CCCCC1)N(C)C(=O)[C@H](CCCNC(=N)N)NC(=O)[C@@H]1CCCN1C(=O)[C@H](CCCNC(=N)N)NC(=O)[C@H](CCC(N)=O)NC(=O)[C@H](CCCNC(=N)N)NC(=O)[C@H](CCCNC(=N)N)NC(=O)[C@H](Cc1ccccc1)NC(=O)[C@@H](N)CCCCN)C(=O)NC(C)(C)C(=O)N[C@@H](Cc1ccc(Br)cc1)C(=O)O (H-KFRRQRPR[NMeCha]SHKGP[Nle][Aib][Phe(4-Br)]-OH)	60 min	28.83 mmHg
0.31	7.14	–	205 min	9.19	Stable	21.6 min	CCCC[C@H](NC(=O)[C@@H]1CCCN1C(=O)CNC(=O)[C@H](CCCCN)NC(=O)[C@H](Cc1c[nH]cn1)NC(=O)[C@H](CO)NC(=O)[C@H](CC1CCCCC1)N(C)C(=O)[C@H](CCCCNC(=N)N)NC(=O)[C@@H]1CCCN1C(=O)[C@H](CCCNC(=N)N)NC(=O)[C@H](CCC(N)=O)NC(=O)[C@H](CCCNC(=N)N)NC(=O)[C@H](CCCNC(=N)N)NC(=O)[C@H](Cc1ccccc1)NC(=O)[C@@H](N)CCCCN)C(=O)NC(C)(C)C(=O)N[C@@H](Cc1ccc(Br)cc1)C(=O)O (H-KFRRQRP[hArg][NMeCha]SHKGP[Nle][Aib][Phe(4-Br)]-OH)	60 min	47.57 mmHg
